# Assay outcomes deposited in PubChem by Broad Institute.
# CDK5 p35 inh = CDK5/p35 (human) kinase inhibition | Recombinant CDK5/p35, ADP-Glo luminescence, 60 min | AID 488839 | inhibition, % at 10 µM | hit rate 0.01% among 330,000 | Q00535+Q15078;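 active means highest replicate inhibition of at least 50% and at least 75% of replicates reaching 50%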;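 further: plate controls were DMSO neutral control for no effect and GW8510 at 10 µM for full effect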
# PAX8 reporter = PAX8 transcriptional activity inhibition; inhibition, % at 12.6 µM; AID 652154; RMG-I TPO-luciferase reporter, SteadyGlo, 24 h; hit rate 1.2% among 360,000;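 active means mean replicate inhibition at least 60% with every replicate also reaching 60%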;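 further: luciferase light reporting Pax8 driven TPO promoter activity; plate controls were median of neutral control wells for no effect and mitoxantrone controls for full effect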
# INS-1E GSIS act = primary screen for activators of insulin secretion dependent on glucose, INS-1E cells, GLuc reporter luminescence | INS-1E GLuc reporter insulin secretion, 2-3 h | activation, % at 16.6 µM | hit rate 0.61% among 370,000;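 active means lowest replicate activation of at least 40%, so every replicate reaches that level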;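 further: 0% = median of neutral control wells and 100% = median of IBMX positive control wells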
# Env fusion inh = inhibitors of HIV Env-mediated cell fusion; inhibition, % at 12.3 µM; HeLa-JRFL Env/CEM21 cell fusion, luciferase; hit rate 1.1% among 360,000;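 active means mean replicate inhibition score of at least 50 and every replicate individually at or above 50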;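 further: 0% = plate neutral controls and 100% = maraviroc near 300 nM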
# dFosB act-1 = enhances mouse delta FosB homodimer DNA binding. hit rate 0.99% among 340,000. purified delta FosB, TAMRA-CDK5 oligo fluorescence polarization; percent of positive-control signal above neutral wells. activation, % at 25 µM. AID 493131;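 active means mean activation above about 17%, with every replicate also reaching it, limit read from the data, passing the limit was not always enough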
# Target sequence (P13346 whole entry, looked up): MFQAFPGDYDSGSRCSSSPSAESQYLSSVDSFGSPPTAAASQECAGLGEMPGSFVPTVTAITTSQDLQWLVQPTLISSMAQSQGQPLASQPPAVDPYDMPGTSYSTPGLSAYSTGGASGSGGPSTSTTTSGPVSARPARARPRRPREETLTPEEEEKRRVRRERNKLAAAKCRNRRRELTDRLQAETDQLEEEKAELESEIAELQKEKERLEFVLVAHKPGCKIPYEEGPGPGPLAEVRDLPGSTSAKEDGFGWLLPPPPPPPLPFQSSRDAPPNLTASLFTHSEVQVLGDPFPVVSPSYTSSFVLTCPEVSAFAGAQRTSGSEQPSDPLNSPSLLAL
# Cneo AK release = causes C. neoformans cell lysis. adenylate kinase release luminescence, 4 h; normalised: neutral wells 0, clomiphene wells 100. lysis activity, % at 15 µM. hit rate 0.2% among 360,000;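 active means mean lysis activity across replicates of at least 80%, whatever share of replicates individually reach that level; inactive means mean lysis activity below 80%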
#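 Material: C. neoformans cells; Schedule: 4 h static compound exposure, 37 °C, read 1 h post-reagent; Measured by: adenylate kinase release luminescence; Read-out: signal increase indicating cell lysis; Controls: Clomiphene as positive lysis control.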
# dFosB act-2 = activators of mouse delta FosB homodimer DNA binding; 2,400 tested, under 10 active; shares compounds with dFosB act-1; activation, % at 24.9 µM; purified delta FosB, TAMRA-CDK5 oligo fluorescence polarization; normalised: neutral wells 0, positive control 100;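 active means highest replicate activation at or above 34% and every replicate reaching that threshold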;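 further: higher polarization means more probe DNA bound by delta FosB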
# * = called active by the depositor; nt = no result given; [ ] = another dose, or the depositor's remark. Rows were chosen to be rich in hits. Some 2.9% of all compounds tested hit in one or more screens of this group.
SMILES,CDK5 p35 inh,PAX8 reporter,INS-1E GSIS act,Env fusion inh,dFosB act-1,Cneo AK release,dFosB act-2
Cc1cc(C)c2sc(N(CCN(C)C)C(=O)CCS(=O)(=O)c3ccccc3)nc2c1,-1.8,5.5,9.8,4.7,21.2*,0.1,2.9
Cc1ccc2nc3c(c(N)c2c1)CCN3C,1.3,-23.9,24.3,-9.2,17.6*,0.0,0.2
CCc1ccc2oc(C(=O)NCC(c3ccc(OC)cc3)N3CCCCC3)c(C)c2c1 (stereo not given),-2.4,-3.5,-5.0,18.2,21.2*,0.8,-0.2
CCCCc1c(-c2ccccc2OC)ncn1Cc1ccc(-c2ccccc2)cc1,nt,23.0,-24.9,17.1,nt,nt,nt
Cc1nn(Cc2c(Cl)cccc2Cl)c(Cl)c1/C=N/NC(=O)c1cccnc1,0.4,-60.0,nt,-9.4,55.5*,nt,3.7
O=C(N/N=C\c1cccc(Cl)c1)c1ccc(Cn2cc(Br)c([N+](=O)[O-])n2)o1,1.8,-20.3,-39.4,-18.6,33.4*,nt,-0.9
COc1cc2c3nnc(-c4ccc(F)cc4)c-3cn(Cc3ccc(F)cc3)c2cc1OC,0.5,25.7,-1.4,-13.5,36.6*,-1.8,-9.3
C/C(=N\NC(=O)c1ccncc1)c1cccc(NC(=O)c2ccc(C(C)(C)C)cc2)c1,2.1,-161.9,-20.6,-383.5,-11.8,-5.0,nt
O=C1[C@H](Oc2ccccc2)[C@@H](c2ccccc2)N1c1ccncc1,1.2,21.7,nt,5.5,17.7*,4.8,2.2
COCC(=O)N(C)C[C@H]1Oc2cc(-c3cccc(F)c3)ccc2S(=O)(=O)N([C@H](C)CO)C[C@@H]1C,nt,nt,-0.9,13.8[16.7 µM],nt,6.1,nt
CCC(=O)c1cn(CC(=O)Nc2cccc(C)c2C)c2ccccc12,0.5,16.7,-7.5,-23.0,25.3*,-1.8,6.9
CC(CC(=O)NCc1ccc(Cl)cc1)S(=O)(=O)c1ccc2c(c1)NC(=O)CO2 (stereo not given),1.3,19.0,-11.5,4.1,-10.1,4.7,nt
NC(=O)c1nsc(C(=O)N(c2ccccc2F)C(C(=O)NCc2ccc(F)cc2)c2ccc(O)cc2)c1N (stereo not given),0.8,48.9,-1.8,29.2,43.6*,-0.2,4.8
CN(CC(=O)Nc1ccccc1C(F)(F)F)C(=O)CCc1nc2sc3c(c2c(=O)[nH]1)CCCC3,-1.0,-7.3,5.5,-1.7,22.5*,-2.0,1.6
CCC(=O)Nc1ccc2c(c1)OC[C@@H](C)N(Cc1cccc(F)c1)C[C@H](C)[C@H](OC)CN(C)C2=O,nt,7.3,-30.8,-11.5[16.7 µM],nt,-0.9,nt
O=C(COc1ccccc1)NNC(=S)NC(=O)c1ccccc1,-1.1,-0.3,4.9,-8.5,-8.2,-0.9,nt
Cc1cccc(NC(=O)Cn2cc(C(=O)C3CC3)c3ccccc32)c1C,2.8,16.8,0.7,7.4,21.2*,5.7,1.8
COc1ccc(Br)cc1CNC(=O)CCc1nc(-c2ccc(C)cc2)no1,-1.2,nt,-18.2,nt,20.6*,2.0,-0.2
Cc1nc(SCC(=O)NC(C)c2ccccc2)c2oc3ccccc3c2n1 (stereo not given),-1.0,3.3,nt,-17.9,34.5*,0.3,3.1
COCCn1c(=NC(=O)/C=C/c2ccccc2Cl)sc2cc(NC(C)=O)ccc21,1.0,-0.1,19.6,13.3,26.5*,nt,-2.2
C[C@@H]1CCCCO[C@H](CN(C)Cc2ccccc2)[C@H](C)CN([C@@H](C)CO)C(=O)c2cc(NS(=O)(=O)c3cn(C)cn3)ccc2O1,nt,-4.3,23.0,5.6[16.7 µM],nt,11.5,nt
CN(C)C(=O)c1ccc(-c2ccccc2[C@H]2[C@@H](C#N)N(C(=O)C3CCC3)[C@@H]2CO)cc1,nt,-5.7,43.2,nt,nt,nt,nt
CCCN(CC(=O)Nc1ccc(F)c(F)c1F)C(=O)CCc1nc2ccccc2c(=O)[nH]1,0.4,2.7,25.9,-7.5,40.1*,-3.9,0.5
Cc1ccc(NC(=O)Cn2nnc(-c3ccccc3NC(=O)c3cccs3)n2)cc1,0.4,nt,nt,nt,47.7*,0.2,5.7
O=C(c1ccccc1)N1CCN(C(=O)N2CCOCC2)CC1,1.9,2.7,nt,-75.8,-6.7,1.1,nt
SMILES,CDK5 p35 inh,PAX8 reporter,INS-1E GSIS act,Env fusion inh,dFosB act-1,Cneo AK release,dFosB act-2
CCN(CC)CCN(C(=O)CCS(=O)(=O)c1ccccc1)c1nc2c(C)cc(C)cc2s1,-0.2,17.2,-9.5,9.7,56.4*,3.7,-2.1
CCCCCCNc1cc2n(c(=O)n1)CCc1cc(OC)c(OC)cc1-2,-0.1,nt,nt,-0.3,-9.7,nt,nt
O=C(CSc1nc2sc3c(c2c(=O)n1-c1ccccc1)CCCC3)NCc1ccco1,-0.5,6.2,2.1,66.3*,52.5*,3.2,7.7
CO[C@@H]1CN(C)C(=O)c2ccc(NC(=O)C3CC3)cc2OC[C@@H](C)N(Cc2ccc(F)cc2)C[C@H]1C,nt,0.7,-30.2,nt,nt,-0.6,nt
CCOc1ccccc1CNC(=O)CCNC(=O)Cn1ccc2ccccc2c1=O,2.0,16.5,6.8,-5.0,22.7*,-0.4,2.1
CN(C)C(=O)c1ccc(-c2ccc([C@@H]3[C@H]4CN(C(=O)C5CC5)CC(=O)N4[C@H]3CO)cc2)cc1,nt,-1.9,15.0,nt,nt,nt,nt
Cc1ccc2cc3cc(C(=O)NCc4ccc5c(c4)OCO5)oc3nc2c1,-0.4,nt,nt,-73.6,56.1*,-3.7,2.6
COCCn1c(SCC(=O)Nc2ccccc2F)nc2c([nH]c3ccccc32)c1=O,-1.4,nt,57.2,9.7,-0.3,-0.1,nt
Cc1ccc(S(=O)(=O)Nc2ccc3c(c2)CC(=O)N([C@@H](C)CO)C[C@H](C)[C@H](CN(C)C(=O)Nc2ccc(C(F)(F)F)cc2)O3)cc1,nt,-17.6,-14.1,0.7[16.7 µM],nt,-12.9,nt
O=C(N[C@@H]1C=C[C@@H](CC(=O)N2CCCCC2)O[C@H]1CO)c1ccccn1,nt,6.8,7.9,8.6[16.7 µM],nt,-0.9,nt
C[C@H](CO)N1C[C@H](C)[C@@H](CN(C)C(=O)Nc2cccc(F)c2)Oc2ncc(C#CCN(C)C)cc2C1=O,nt,nt,16.9,-3.9[16.7 µM],nt,0.5,nt
CN(C)c1nc(N/N=C\c2ccc(Cl)c([N+](=O)[O-])c2)nc(Nc2ccc(F)cc2)n1,2.3,nt,nt,nt,118.3*,1.8,-16.6
Cc1ccc(S(=O)(=O)N(C)C[C@H]2Oc3ccc(NC(=O)Cc4ccccc4)cc3CC(=O)N([C@H](C)CO)C[C@H]2C)cc1,nt,-17.7,2.5,30.4[16.7 µM],nt,-10.4,nt
Cc1nn(-c2cccc(Cl)c2)c(Cl)c1/C=N/NC(=O)c1cccnc1,-0.5,-11.9,9.1,-15.8,22.5*,nt,-0.3
